Assay results: ChEMBL document CHEMBL2311508, “A natural product inspired hybrid approach towards the synthesis of novel pentamidine based scaffolds as potential anti-parasitic agents” (Bioorg Med Chem Lett, 2013)
Values after ≈ are worked out from the molar mass of the structure shown. Active and inactive are the calls of the source. No cut-off for these calls is given here.

Legend:
[1] = (§1) Selectivity index, ratio of CC50 for human KB cells to IC50 for amastigote stage of Leishmania donovani infected in mouse J774A.1 cells; type: functional
Outline: (§2)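 SI = CC50 in KB cells (72 h MTT, nonlinear regression) divided by IC50 against intracellular amastigotes (72 h luciferase assay in infected macrophages, logit regression).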

Leishmania donovani [2] = test: Antileishmanial activity against amastigote stage of Leishmania donovani infected in mouse J774A.1 cells assessed as intracellular parasite growth inhibition after 72 hrs by luciferase reporter gene assay; type: functional, organism-based; settings: J774.A1, 72 h
Outline: (§3)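 Macrophages seeded at 4 × 10³ cells/100 µL/well in RPMI-1640 with 10% fetal calf serum, 37 °C, CO₂. After 24 h, medium replaced with fresh medium containing stationary-phase promastigotes (4 × 10⁴/100 µL/well), which were phagocytosed and transformed to amastigotes. Compounds added at up to 7 concentrations starting from 40 µM, 72 h at 37 °C. Steady-Glo luciferase read as RLU versus untreated controls; IC50 by logit regression.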

[3] = (§4) Cytotoxicity against human KB cells after 72 hrs by MTT assay; type: cell-based; settings: KB cells
Outline: (§5)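 Mammalian cells exposed to compound dilutions for 72 h; MTT used for detection (modified Mosmann method). CC50 derived by nonlinear regression.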

KB [4] = test: as §1; type: functional; outline: as §2
[5] = Cytotoxicity against african green monkey Vero cells after 72 hrs by MTT assay; type: cell-based; settings: chlorocebus sabaeus; outline: as §5
Plasmodium falciparum [6] = test: Antimalarial activity against chloroquine-sensitive Plasmodium falciparum 3D7 assessed as parasite growth inhibition after 72 hrs by MSF assay; type: functional, organism-based; settings: 3D7, 72 h
Outline: (§6)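 P. falciparum cultures in RPMI-1640-FBS; DMSO stock 5 mg/ml, test dilutions in culture medium; duplicate wells; 1.0% parasitized cell suspension at 0.8% parasitaemia; 37 °C, 5% CO2 in air, 72 h. Lysis buffer with SYBR Green I added, 1 h at 37 °C; fluorescence read at 485/530 nm excitation/emission as RFU. Chloroquine reference. IC50 in ng/mL.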

Plasmodium falciparum [7] = test: Antimalarial activity against chloroquine-resistant Plasmodium falciparum K1 assessed as parasite growth inhibition after 72 hrs by MSF assay; type: functional, organism-based; settings: K1, 72 h; outline: as §6
[8] = Selectivity index, ratio of CC50 for african green monkey Vero cells to IC50 for chloroquine-sensitive Plasmodium falciparum 3D7; type: functional
Leishmania donovani [9] = test: Antileishmanial activity against amastigote stage of Leishmania donovani infected in mouse J774A.1 cells assessed as intracellular parasite growth inhibition at 40 uM after 72 hrs by luciferase reporter gene assay; type: functional, organism-based; outline: as §3
KB [10] = test: as §4; type: cell-based; settings: kb, 72 h; outline: as §5

Which “Ratio CC50/IC50” value [1] does the source give for `O=C(/C=C/c1ccc(OCCCCCOc2ccc(/C=C/C(=O)c3ccccc3)cc2)cc1)c1ccccc1` here?
The value was greater than 242.42.

And the IC50 (Leishmania donovani [2])?
Its IC50 is 1650 nM.

What about the CC50 at 72 h [3] of the same compound?
Its CC50 at 72 h is greater than 400 µM.

For “SODIUM ANTIMONY GLUCONATE [listing 1 of 2 here]”, which Ratio CC50/IC50 (KB [4]) is on record?
The Ratio CC50/IC50 was 5.53.

With `Cc1cc(NCc2ccccc2)nc(Nc2ccc(OCCCCCOc3ccc(Nc4nc(C)cc(NCc5ccccc5)n4)cc3)cc2)n1` as the compound, how does the “Ratio CC50/IC50” value [1] read?
The value was 15.6.

What about the CC50 at 72 h [5] of the same compound?
The CC50 at 72 h was 22.1 µg/mL (≈ 32.4 µM).

What about the IC50 (Plasmodium falciparum [6]) of the same compound?
The IC50 was 0.0514 µg/mL (≈ 0.0756 µM).

And the IC50 (Leishmania donovani [2])?
Its IC50 is 1670 nM.

And the CC50 at 72 h [3]?
Its CC50 at 72 h is 26 µM.

What about the IC50 (Plasmodium falciparum [7]) of the same compound?
Its IC50 is 0.383 µg/mL (≈ 0.562 µM).

What about the “Ratio CC50/IC50” value [8] of the same compound?
Its value is 429.15.

With `COc1ccc(C(=O)/C=C/c2ccc(OCCCCCOc3ccc(/C=C/C(=O)c4ccc(OC)c(OC)c4)cc3)cc2)cc1OC` as the compound, how does the “growth inhibition (GI)” value (Leishmania donovani [9]) read?
Its value is “inactive”.

Which “Ratio CC50/IC50” value [1] does the source give for `CCCCCCCCCCCCCCCCOP(=O)([O-])OCC[N+](C)(C)C` [MILTEFOSINE] here?
Its value is 0.25.

For `Cc1cc(N2CCOCC2)nc(Nc2ccc(OCCCCCOc3ccc(Nc4nc(C)cc(N5CCOCC5)n4)cc3)cc2)n1`, which “Ratio CC50/IC50” value [1] is on record?
The value was 4.67.

What about the CC50 at 72 h [5] of the same compound?
Its CC50 at 72 h is 2.06 µg/mL (≈ 3.21 µM).

What about the IC50 (Plasmodium falciparum [6]) of the same compound?
The IC50 was 0.264 µg/mL (≈ 0.412 µM).

What about the IC50 (Leishmania donovani [2]) of the same compound?
The IC50 was 1180 nM.

What about the CC50 at 72 h [3] of the same compound?
The CC50 at 72 h was 5.51 µM.

What about the “Ratio CC50/IC50” value [8] of the same compound?
Its value is 7.82.

For “SODIUM ANTIMONY GLUCONATE [listing 2 of 2 here]”, which CC50 (KB [10]) is on record?
Its CC50 is 398 µg/mL.

What does the source list for `Cc1cc(NC2CCCC2)nc(Nc2ccc(OCCCCCOc3ccc(Nc4nc(C)cc(NC5CCCC5)n4)cc3)cc2)n1`?
Ratio CC50/IC50 [1]: 1.11; CC50 at 72 h [5]: 18.1 µg/mL (≈ 28.4 µM); IC50 (Plasmodium falciparum [6]): 0.313 µg/mL (≈ 0.492 µM); IC50 (Leishmania donovani [2]): 1530 nM; CC50 at 72 h [3]: 1.69 µM; Ratio CC50/IC50 [8]: 57.71

Which results are given for `Nc1nc(-c2ccccc2)cc(-c2ccc(OCCCCCOc3ccc(-c4cc(-c5ccccc5)nc(N)n4)cc3)cc2)n1`?
Ratio CC50/IC50 [1]: >242.42; IC50 (Leishmania donovani [2]): 960 nM; CC50 at 72 h [3]: > 400 µM

With `Cc1cc(N2CCN(c3ccccc3)CC2)nc(Nc2ccc(OCCCCCOc3ccc(Nc4nc(C)cc(N5CCN(c6ccccc6)CC5)n4)cc3)cc2)n1` as the compound, how does the “Ratio CC50/IC50” value [1] read?
Its value is greater than 232.

What about the CC50 at 72 h [5] of the same compound?
Its CC50 at 72 h is 100 µg/mL (≈ 126 µM).

What about the IC50 (Plasmodium falciparum [6]) of the same compound?
Its IC50 is 0.0592 µg/mL (≈ 0.0749 µM).

What about the IC50 (Leishmania donovani [2]) of the same compound?
Its IC50 is 1720 nM.

And the CC50 at 72 h [3]?
Its CC50 at 72 h is greater than 400 µM.

And the IC50 (Plasmodium falciparum [7])?
Its IC50 is 0.0531 µg/mL (≈ 0.0671 µM).

And the “Ratio CC50/IC50” value [8]?
Its value is 1688.

Which “Ratio CC50/IC50” value [1] does the source give for `N=C(N)c1ccc(OCCCCCOc2ccc(C(=N)N)cc2)cc1` [PENTAMIDINE] here?
Its value is 2.58.

And the IC50 (Leishmania donovani [2])?
The IC50 was 20400 nM.

And the CC50 at 72 h [3]?
The CC50 at 72 h was 52.7 µM.

Which CC50 at 72 h [5] does the source give for `CCN(CC)CCCC(C)Nc1ccnc2cc(Cl)ccc12` (stereo not drawn) [CHLOROQUINE] here?
Its CC50 at 72 h is 75 µg/mL (≈ 234 µM).

Which results are given for `COc1ccc(CNc2cc(C)nc(Nc3ccc(OCCCCCOc4ccc(Nc5nc(C)cc(NCc6ccc(OC)cc6)n5)cc4)cc3)n2)cc1`?
Ratio CC50/IC50 [1]: 3.7; CC50 at 72 h [5]: 3.37 µg/mL (≈ 4.55 µM); IC50 (Plasmodium falciparum [6]): 0.0117 µg/mL (≈ 0.0158 µM); IC50 (Leishmania donovani [2]): 570 nM; CC50 at 72 h [3]: 2.11 µM; IC50 (Plasmodium falciparum [7]): 0.0236 µg/mL (≈ 0.0319 µM); Ratio CC50/IC50 [8]: 288.28

For `Cc1cc(NC2CC2)nc(Nc2ccc(OCCCCCOc3ccc(Nc4nc(C)cc(NC5CC5)n4)cc3)cc2)n1`, which “Ratio CC50/IC50” value [1] is on record?
The value was 6.38.

What about the CC50 at 72 h [5] of the same compound?
Its CC50 at 72 h is 0.56 µg/mL (≈ 0.964 µM).

What about the IC50 (Plasmodium falciparum [6]) of the same compound?
Its IC50 is 0.00625 µg/mL (≈ 0.0108 µM).

What about the IC50 (Leishmania donovani [2]) of the same compound?
The IC50 was 420 nM.

What about the CC50 at 72 h [3] of the same compound?
The CC50 at 72 h was 2.68 µM.

What about the IC50 (Plasmodium falciparum [7]) of the same compound?
Its IC50 is 0.0113 µg/mL (≈ 0.0194 µM).

What about the “Ratio CC50/IC50” value [8] of the same compound?
Its value is 89.6.

With `CCN1CCN(c2cc(C)nc(Nc3ccc(OCCCCCOc4ccc(Nc5nc(C)cc(N6CCN(CC)CC6)n5)cc4)cc3)n2)CC1` as the compound, how does the “Ratio CC50/IC50” value [1] read?
The value was 12.17.

What about the CC50 at 72 h [5] of the same compound?
The CC50 at 72 h was 7.13 µg/mL (≈ 10.3 µM).

What about the IC50 (Plasmodium falciparum [6]) of the same compound?
Its IC50 is 0.0451 µg/mL (≈ 0.065 µM).

And the IC50 (Leishmania donovani [2])?
The IC50 was 300 nM.

What about the CC50 at 72 h [3] of the same compound?
Its CC50 at 72 h is 3.65 µM.

And the IC50 (Plasmodium falciparum [7])?
The IC50 was 0.0221 µg/mL (≈ 0.0318 µM).

What about the “Ratio CC50/IC50” value [8] of the same compound?
Its value is 157.9.

With `Cc1cc(NCc2ccc(F)cc2)nc(Nc2ccc(OCCCCCOc3ccc(Nc4nc(C)cc(NCc5ccc(F)cc5)n4)cc3)cc2)n1` as the compound, how does the “Ratio CC50/IC50” value [1] read?
Its value is 6.16.

And the CC50 at 72 h [5]?
Its CC50 at 72 h is 41.4 µg/mL (≈ 57.8 µM).

What about the IC50 (Plasmodium falciparum [6]) of the same compound?
The IC50 was 0.0394 µg/mL (≈ 0.055 µM).

What about the IC50 (Leishmania donovani [2]) of the same compound?
Its IC50 is 1410 nM.

What about the CC50 at 72 h [3] of the same compound?
Its CC50 at 72 h is 8.68 µM.

And the IC50 (Plasmodium falciparum [7])?
Its IC50 is 0.358 µg/mL (≈ 0.5 µM).

What about the “Ratio CC50/IC50” value [8] of the same compound?
The value was 1051.51.

For `O=Cc1ccc(OCCCCCOc2ccc(/C=C/C(=O)c3ccc(Br)cc3)cc2)cc1`, which “growth inhibition (GI)” value (Leishmania donovani [9]) is on record?
Its value is “inactive”.

Which “Ratio CC50/IC50” value [1] does the source give for `COc1ccc(C(=O)/C=C/c2ccc(OCCCCCOc3ccc(C=O)cc3)cc2)cc1OC` here?
The value was 0.49.

What about the IC50 (Leishmania donovani [2]) of the same compound?
Its IC50 is 28400 nM.

And the CC50 at 72 h [3]?
Its CC50 at 72 h is 13.9 µM.

For `Cc1cc(N2CCN(C)CC2)nc(Nc2ccc(OCCCCCOc3ccc(Nc4nc(C)cc(N5CCN(C)CC5)n4)cc3)cc2)n1`, which “Ratio CC50/IC50” value [1] is on record?
Its value is 3.62.

And the CC50 at 72 h [5]?
The CC50 at 72 h was 10.8 µg/mL (≈ 16.2 µM).

And the IC50 (Plasmodium falciparum [6])?
Its IC50 is 0.245 µg/mL (≈ 0.367 µM).

What about the IC50 (Leishmania donovani [2]) of the same compound?
Its IC50 is 810 nM.

And the CC50 at 72 h [3]?
The CC50 at 72 h was 2.93 µM.

What about the “Ratio CC50/IC50” value [8] of the same compound?
The value was 43.97.
